SMILES strings stand for the structures.

In the first assay the target is T1, Sodium- and chloride-dependent GABA transporter 2 (Homo sapiens, UniProt Q9NSD5).
T1 sequence (Q9NSD5 whole entry): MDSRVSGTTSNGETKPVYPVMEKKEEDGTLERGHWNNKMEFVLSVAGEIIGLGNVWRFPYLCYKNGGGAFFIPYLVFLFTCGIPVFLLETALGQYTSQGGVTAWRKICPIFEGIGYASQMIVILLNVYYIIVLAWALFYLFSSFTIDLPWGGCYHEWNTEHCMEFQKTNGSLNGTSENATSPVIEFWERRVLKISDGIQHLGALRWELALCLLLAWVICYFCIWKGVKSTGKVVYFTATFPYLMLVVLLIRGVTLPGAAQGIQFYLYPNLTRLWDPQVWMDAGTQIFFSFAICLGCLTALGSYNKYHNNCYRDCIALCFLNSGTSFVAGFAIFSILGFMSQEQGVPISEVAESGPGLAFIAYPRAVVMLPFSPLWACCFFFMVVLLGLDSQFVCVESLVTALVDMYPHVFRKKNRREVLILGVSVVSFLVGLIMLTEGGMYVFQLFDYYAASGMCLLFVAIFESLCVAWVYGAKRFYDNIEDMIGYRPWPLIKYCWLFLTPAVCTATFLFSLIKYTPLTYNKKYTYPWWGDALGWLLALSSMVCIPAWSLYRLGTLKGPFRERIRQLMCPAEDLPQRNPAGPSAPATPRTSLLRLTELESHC
As to the kind of experiment: Inhibition of human GAT2 expresses in tsA201 cells assessed as reduction in [3H]GABA uptake after 3 mins by scintillation counting method. The format is cell-based.
Conditions: not given
The essentials: (§1)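 Wild-type human GAT transiently expressed in tsA201 cells via pcDNA5/FRT and PolyFect. Uptake of 30 nM [3H]GABA was run for 3 min at 37 °C in HBSS/20 mM HEPES with 1 mM CaCl2 and 1 mM MgCl2, pH 7.4, across a range of test concentrations. Ice-cold washes were followed by scintillation counting. IC50 was obtained by sigmoidal variable-slope fitting, reported as mean pIC50 ± S.E.M.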
By IC50 is commonly meant the concentration that gives 50% inhibition. For the compound `O=C(NC1CCN(Cc2ccccc2)CC1)c1ccc2ccccc2c1`, the IC50 came to 23 µM.

Take `O=C(NC1CCN(Cc2ccccc2)CC1)c1ccc2c(c1)OCO2`: the IC50 was found to be 63 µM.

The assay is the same for the next values; noted with them: read-out: IC50.
As for `O=C(NC1CCN(Cc2ccccc2)CC1)c1cccc(C(F)(F)F)c1`, the IC50 is more than 500 µM.

On to `CCOP(=O)(CCCN1CCC(NC(=O)c2ccc(Cl)cc2Cl)CC1)OCC`, for which the IC50 was more than 1000 µM.

As for `O=C(NC1CCN(Cc2ccc3ccccc3c2)CC1)c1ccc(Cl)cc1Cl`, the IC50 is more than 50 µM.

`CCN1CCC(NC(=O)c2ccc(Cl)cc2Cl)CC1`: the IC50 was more than 1000 µM.

As for `O=C(NC1CCN(Cc2cccnc2)CC1)c1ccc(Cl)cc1Cl`, the IC50 was more than 1000 µM.

Another assay concerns the target T2, Sodium- and chloride-dependent GABA transporter 3 (Homo sapiens, UniProt P48066).
T2 sequence (P48066 whole entry): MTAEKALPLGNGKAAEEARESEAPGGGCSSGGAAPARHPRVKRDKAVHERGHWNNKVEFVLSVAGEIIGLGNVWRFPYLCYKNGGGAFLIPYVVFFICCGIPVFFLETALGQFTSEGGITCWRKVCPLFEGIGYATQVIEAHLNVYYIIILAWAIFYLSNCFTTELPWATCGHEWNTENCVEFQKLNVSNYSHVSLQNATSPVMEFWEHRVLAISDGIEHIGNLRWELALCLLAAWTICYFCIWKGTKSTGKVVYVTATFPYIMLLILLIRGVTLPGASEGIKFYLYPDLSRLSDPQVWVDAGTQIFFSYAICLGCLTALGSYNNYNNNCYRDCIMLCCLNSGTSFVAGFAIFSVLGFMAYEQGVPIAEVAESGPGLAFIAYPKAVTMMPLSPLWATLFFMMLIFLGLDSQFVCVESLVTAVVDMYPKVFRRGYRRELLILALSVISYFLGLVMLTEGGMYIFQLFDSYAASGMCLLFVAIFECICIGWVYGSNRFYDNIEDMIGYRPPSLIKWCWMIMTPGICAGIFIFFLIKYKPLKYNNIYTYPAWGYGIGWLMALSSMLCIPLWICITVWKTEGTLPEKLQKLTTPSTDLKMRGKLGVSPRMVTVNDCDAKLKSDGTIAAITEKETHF
Put plainly: Inhibition of human GAT3 expresses in tsA201 cells assessed as reduction in [3H]GABA uptake after 3 mins by scintillation counting method.
Conditions: not given
The format is cell-based. The essentials: as §1
With `O=C(NC1CCN(Cc2ccccc2)CC1)c1ccc2ccccc2c1`, the IC50 was more than 100 µM.

As to `O=C(NC1CCN(Cc2ccccc2)CC1)c1ccc2c(c1)OCO2`, the IC50 was more than 100 µM.

Staying with this assay, now noted: read-out: IC50.
On to `O=C(NC1CCN(Cc2ccccc2)CC1)c1cccc(C(F)(F)F)c1`, for which the IC50 was more than 500 µM.

Turning to `CCOP(=O)(CCCN1CCC(NC(=O)c2ccc(Cl)cc2Cl)CC1)OCC`, the half-maximal inhibitory concentration (IC50) was more than 1000 µM.

On to `O=C(NC1CCN(Cc2ccc3ccccc3c2)CC1)c1ccc(Cl)cc1Cl`, for which the IC50 is more than 50 µM.

Turning to `CCN1CCC(NC(=O)c2ccc(Cl)cc2Cl)CC1`, the IC50 was more than 1000 µM.

As to `O=C(NC1CCN(Cc2cccnc2)CC1)c1ccc(Cl)cc1Cl`, the IC50 is more than 1000 µM.

The target in the next assay is Sodium- and chloride-dependent GABA transporter 1 (Homo sapiens, UniProt P30531). The format is cell-based.
Sodium- and chloride-dependent GABA transporter 1, sequence (P30531 whole entry): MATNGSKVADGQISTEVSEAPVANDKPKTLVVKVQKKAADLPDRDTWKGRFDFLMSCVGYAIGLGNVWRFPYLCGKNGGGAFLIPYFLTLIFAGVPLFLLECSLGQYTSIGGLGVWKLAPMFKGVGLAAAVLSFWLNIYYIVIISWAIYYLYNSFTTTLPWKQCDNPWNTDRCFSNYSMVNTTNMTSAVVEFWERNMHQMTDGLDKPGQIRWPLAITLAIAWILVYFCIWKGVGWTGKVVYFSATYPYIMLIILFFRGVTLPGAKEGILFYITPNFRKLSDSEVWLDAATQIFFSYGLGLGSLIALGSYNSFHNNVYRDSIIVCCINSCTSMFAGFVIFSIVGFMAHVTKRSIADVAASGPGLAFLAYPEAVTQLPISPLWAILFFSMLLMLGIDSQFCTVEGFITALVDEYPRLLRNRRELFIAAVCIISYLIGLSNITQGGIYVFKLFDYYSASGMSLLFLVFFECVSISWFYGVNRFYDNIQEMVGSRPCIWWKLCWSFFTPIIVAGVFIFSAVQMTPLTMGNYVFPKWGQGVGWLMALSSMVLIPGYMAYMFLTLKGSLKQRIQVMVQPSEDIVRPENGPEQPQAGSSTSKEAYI
Conditions: not given
In the case of `O=C(NC1CCN(Cc2ccccc2)CC1)c1ccc2ccccc2c1`, the IC50 was more than 100 µM.

Turning to `O=C(NC1CCN(Cc2ccccc2)CC1)c1ccc2c(c1)OCO2`, the IC50 was more than 100 µM.

Staying with this assay, now noted: read-out: IC50.
With `O=C(NC1CCN(Cc2ccccc2)CC1)c1cccc(C(F)(F)F)c1`, the half-inhibitory concentration (IC50) was more than 500 µM.

On to `CCOP(=O)(CCCN1CCC(NC(=O)c2ccc(Cl)cc2Cl)CC1)OCC`, for which the IC50 was more than 1000 µM.

In the case of `O=C(NC1CCN(Cc2ccc3ccccc3c2)CC1)c1ccc(Cl)cc1Cl`, the IC50 was more than 50 µM.

On to `CCN1CCC(NC(=O)c2ccc(Cl)cc2Cl)CC1`, for which the IC50 was more than 1000 µM.

In the case of `O=C(NC1CCN(Cc2cccnc2)CC1)c1ccc(Cl)cc1Cl`, the IC50 was more than 1000 µM.

Another assay concerns the target T3, Sodium- and chloride-dependent betaine transporter (Homo sapiens, UniProt P48065).
T3 sequence (P48065 whole entry): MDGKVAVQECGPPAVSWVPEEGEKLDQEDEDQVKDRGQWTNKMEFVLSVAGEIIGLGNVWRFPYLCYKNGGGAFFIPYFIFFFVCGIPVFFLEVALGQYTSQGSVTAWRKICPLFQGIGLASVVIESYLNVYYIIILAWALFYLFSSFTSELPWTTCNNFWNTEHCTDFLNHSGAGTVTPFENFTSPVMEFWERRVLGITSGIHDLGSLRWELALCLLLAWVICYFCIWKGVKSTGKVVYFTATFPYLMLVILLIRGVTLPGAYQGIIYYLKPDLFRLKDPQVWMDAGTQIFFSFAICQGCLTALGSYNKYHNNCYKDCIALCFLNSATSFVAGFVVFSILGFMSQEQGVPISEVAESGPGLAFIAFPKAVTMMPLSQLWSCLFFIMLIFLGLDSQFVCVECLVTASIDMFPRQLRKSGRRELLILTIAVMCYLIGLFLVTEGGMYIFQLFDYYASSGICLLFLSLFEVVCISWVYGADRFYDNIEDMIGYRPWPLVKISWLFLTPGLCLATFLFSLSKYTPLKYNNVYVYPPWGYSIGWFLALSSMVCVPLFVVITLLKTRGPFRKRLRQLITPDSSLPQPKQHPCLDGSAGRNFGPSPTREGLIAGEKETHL
Put plainly: Inhibition of human BGT1 expresses in tsA201 cells assessed as reduction in [3H]GABA uptake after 3 mins by scintillation counting method. The format is cell-based.
Conditions: not given
The essentials: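 tsA201 cells transiently transfected with wild-type or mutant human BGT1 (PolyFect) were plated about 24 h before assay. Three ice-cold washes followed, then scintillation counting.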
`O=C(NC1CCN(Cc2ccccc2)CC1)c1ccc2ccccc2c1`: the IC50 came to 15 µM.

On to `O=C(NC1CCN(Cc2ccccc2)CC1)c1ccc2c(c1)OCO2`, for which the IC50 amounted to 42 µM.

The assay is the same for the next values; noted with them: read-out: IC50.
Regarding `O=C(NC1CCN(Cc2ccccc2)CC1)c1cccc(C(F)(F)F)c1`, the IC50 stood at 170 µM.

On to `CCOP(=O)(CCCN1CCC(NC(=O)c2ccc(Cl)cc2Cl)CC1)OCC`, for which the IC50 was more than 1000 µM.

Regarding `O=C(NC1CCN(Cc2ccc3ccccc3c2)CC1)c1ccc(Cl)cc1Cl`, the IC50 is more than 50 µM.

For `CCN1CCC(NC(=O)c2ccc(Cl)cc2Cl)CC1`, the IC50 was more than 1000 µM.

Turning to `O=C(NC1CCN(Cc2cccnc2)CC1)c1ccc(Cl)cc1Cl`, the IC50 is more than 1000 µM.

These data come from ChEMBL document CHEMBL4028872, “Structure-Activity Relationship, Pharmacological Characterization, and Molecular Modeling of Noncompetitive Inhibitors of the Betaine/γ-Aminobutyric Acid Transporter 1 (BGT1)” (J Med Chem, 2017).
